Converted amounts (≈) assume the structure as drawn. The source made the active and inactive calls. The calls are words filed in the database; no cut-off is given here.
Columns and labels:
[1] = test system: Escherichia coli; test: Antibacterial activity against Escherichia coli ATCC 25922 at 5 to 100 ug after 18 hrs by agar disk-diffusion method; format: functional, organism-based
Procedure, shortened: (§1)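 Agar disk diffusion per CLSI: compound loaded on sterile 6 mm paper disks, dried, placed on Mueller Hinton agar lawned with bacteria at McFarland 0.5; cefotaxime positive and DMSO solvent controls; 37 °C for 18 h; zone of inhibition diameter measured to nearest whole mm.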

[2] = test system: Pseudomonas aeruginosa; test: Antibacterial activity against Pseudomonas aeruginosa at 5 to 100 ug after 18 hrs by agar disk-diffusion method; format: functional, organism-based; procedure, shortened: as §1
[3] = test system: Staphylococcus aureus; test: Antibacterial activity against Staphylococcus aureus ATCC 29213 at 5 to 100 ug after 18 hrs by agar disk-diffusion method; format: functional, organism-based; procedure, shortened: as §1
[4] = test system: HEK293; test: Cytotoxicity against HEK293 cells assessed as decrease in cell viability at 1 to 200 uM after 24 hrs by Alamar Blue assay; format: cell-based; settings: human, hek293, 24 h
Procedure, shortened: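 HEK293 cells in DMEM HG, 10% FBS, 1% pen-strep, 37 °C 5% CO2, passage under 30, used at 80% confluency; seeded 1×10^4/well, after 24 h washed and treated 24 h with 1–200 µM in complete medium; alamar blue (0.15 mg/mL) added for 4 h, absorbance 570 and 600 nm; viability relative to untreated cells as 100%.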

[5] = test system: Staphylococcus aureus; test: Antibacterial activity against Staphylococcus aureus ATCC 29213 at 30 ug after 18 hrs by agar disk-diffusion method; format: functional; procedure, shortened: as §1
[6] = test system: Staphylococcus aureus; test: Antibiofilm activity against Staphylococcus aureus ATCC 29213 at 128 ug/ml after 18 hrs by XTT-menadione assay relative to control; format: functional
Procedure, shortened: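 Biofilms grown 24 h at 37 °C from suspension at OD600 0.1 in tryptic soy broth with 1% glucose, washed twice with saline, exposed 18 h at 37 °C to twofold serial dilutions; growth and sterility controls. Read by XTT (0.5 mg/mL)–menadione (10 µM) in MHB, 1 h dark at 37 °C, absorbance 450 nm; MBIC50 and MBIC100 = 50% and 100% inhibition.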

[7] = test system: Staphylococcus aureus; test: Antibacterial activity against Staphylococcus aureus ATCC 29213 after 18 hrs by broth microdilution method; format: functional, organism-based; settings: ATCC 29213, 18 h
Procedure, shortened: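 Broth microdilution per CLSI for water-insoluble agents: twofold serial dilutions made in DMSO at 100x final, diluted in Mueller Hinton broth to 1% final DMSO; 5x10^5 cfu/mL bacteria exposed 18 h at 37 °C with positive, growth and sterility controls. MIC = lowest concentration giving complete growth inhibition (turbidity and XTT reduction); IC50 from OD600 dose-response inflection point.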

Compound	Activity [1]	Activity [2]	Activity [3]	Activity [4]	also measured
CC(C)(C)OC(=O)NCCN(CCN)C(=O)OC(C)(C)C	inactive	inactive	–	–	–
CC(=O)N(CCNC(=O)CC[C@@H](C)[C@H]1CC[C@H]2[C@@H]3[C@H](O)C[C@@H]4C[C@H](O)CC[C@]4(C)[C@H]3C[C@H](O)[C@]12C)CCNC(=O)CC[C@@H](C)[C@H]1CC[C@H]2[C@@H]3[C@H](O)C[C@@H]4C[C@H](O)CC[C@]4(C)[C@H]3C[C@H](O)[C@]12C	inactive	inactive	inactive	–	–
C[C@H](CCC(=O)NCCCCCNC(=O)CC[C@@H](C)[C@H]1CC[C@H]2[C@@H]3[C@H](O)C[C@@H]4C[C@H](O)CC[C@]4(C)[C@H]3C[C@H](O)[C@]12C)[C@H]1CC[C@H]2[C@@H]3[C@H](O)C[C@@H]4C[C@H](O)CC[C@]4(C)[C@H]3C[C@H](O)[C@]12C	inactive	inactive	inactive	–	–
C[C@H](CCC(=O)N1CCCN(C(=O)CC[C@@H](C)[C@H]2CC[C@H]3[C@@H]4[C@H](O)C[C@@H]5C[C@H](O)CC[C@]5(C)[C@H]4C[C@H](O)[C@]23C)CCN(C(=O)CC[C@@H](C)[C@H]2CC[C@H]3[C@@H]4[C@H](O)C[C@@H]5C[C@H](O)CC[C@]5(C)[C@H]4C[C@H](O)[C@]23C)CCCN(C(=O)CC[C@@H](C)[C@H]2CC[C@H]3[C@@H]4[C@H](O)C[C@@H]5C[C@H](O)CC[C@]5(C)[C@H]4C[C@H](O)[C@]23C)CC1)[C@H]1CC[C@H]2[C@@H]3[C@H](O)C[C@@H]4C[C@H](O)CC[C@]4(C)[C@H]3C[C@H](O)[C@]12C	inactive	inactive	inactive	Non-Toxic	–
C[C@H](CCC(=O)NCCCNC(=O)CC[C@@H](C)[C@H]1CC[C@H]2[C@@H]3[C@H](O)C[C@@H]4C[C@H](O)CC[C@]4(C)[C@H]3C[C@H](O)[C@]12C)[C@H]1CC[C@H]2[C@@H]3[C@H](O)C[C@@H]4C[C@H](O)CC[C@]4(C)[C@H]3C[C@H](O)[C@]12C	inactive	inactive	–	Non-Toxic	Activity [5]: inactive
CN[C@H](CC(C)C)C(=O)N[C@H]1C(=O)N[C@@H](CC(N)=O)C(=O)N[C@H]2C(=O)N[C@H]3C(=O)N[C@H](C(=O)N[C@H](C(=O)O)c4cc(O)cc(O)c4-c4cc3ccc4O)[C@H](O)c3ccc(c(Cl)c3)Oc3cc2cc(c3O[C@@H]2O[C@H](CO)[C@@H](O)[C@H](O)[C@H]2O[C@H]2C[C@](C)(N)[C@H](O)[C@H](C)O2)Oc2ccc(cc2Cl)[C@H]1O [VANCOMYCIN]	–	–	–	–	Activity [6]: <50%
C[C@H](CCC(=O)NCCNCCNC(=O)CC[C@@H](C)[C@H]1CC[C@H]2[C@@H]3CC[C@@H]4C[C@H](O)CC[C@]4(C)[C@H]3C[C@H](O)[C@]12C)[C@H]1CC[C@H]2[C@@H]3CC[C@@H]4C[C@H](O)CC[C@]4(C)[C@H]3C[C@H](O)[C@]12C	inactive	inactive	–	–	Activity [5]: inactive
C[C@H](CCC(=O)NCCNC(=O)CC[C@@H](C)[C@H]1CC[C@H]2[C@@H]3CC[C@@H]4C[C@H](O)CC[C@]4(C)[C@H]3C[C@H](O)[C@]12C)[C@H]1CC[C@H]2[C@@H]3CC[C@@H]4C[C@H](O)CC[C@]4(C)[C@H]3C[C@H](O)[C@]12C	inactive	inactive	–	Non-Toxic	Activity [5]: inactive
NCC[C@H](O)C(=O)N[C@@H]1C[C@H](N)[C@@H](O[C@H]2O[C@H](CN)[C@@H](O)[C@H](O)[C@H]2O)[C@H](O)[C@H]1O[C@H]1O[C@H](CO)[C@@H](O)[C@H](N)[C@H]1O [AMIKACIN]	–	–	–	–	Activity [6]: <50%
C[C@H](CCC(=O)NCCN(CCN(CCNC(=O)CC[C@@H](C)[C@H]1CC[C@H]2[C@@H]3[C@H](O)C[C@@H]4C[C@H](O)CC[C@]4(C)[C@H]3C[C@H](O)[C@]12C)C(=O)OC(C)(C)C)C(=O)OC(C)(C)C)[C@H]1CC[C@H]2[C@@H]3[C@H](O)C[C@@H]4C[C@H](O)CC[C@]4(C)[C@H]3C[C@H](O)[C@]12C	inactive	inactive	inactive	–	–
CCCCCCCCCCCCCCCC(=O)NCCNCCN	inactive	inactive	–	–	–
C[C@H](CCC(=O)NCCNC(=O)CC[C@@H](C)[C@H]1CC[C@H]2[C@@H]3[C@H](O)C[C@@H]4C[C@H](O)CC[C@]4(C)[C@H]3C[C@H](O)[C@]12C)[C@H]1CC[C@H]2[C@@H]3[C@H](O)C[C@@H]4C[C@H](O)CC[C@]4(C)[C@H]3C[C@H](O)[C@]12C	inactive	inactive	–	Non-Toxic	Activity [5]: inactive
CCCCCCCCCCCCCCCC(=O)N(CCNC(=O)CC[C@@H](C)[C@H]1CC[C@H]2[C@@H]3[C@H](O)C[C@@H]4C[C@H](O)CC[C@]4(C)[C@H]3C[C@H](O)[C@]12C)CCNC(=O)CC[C@@H](C)[C@H]1CC[C@H]2[C@@H]3[C@H](O)C[C@@H]4C[C@H](O)CC[C@]4(C)[C@H]3C[C@H](O)[C@]12C	inactive	inactive	inactive	–	–
CO/N=C(\C(=O)N[C@@H]1C(=O)N2C(C(=O)O)=C(COC(C)=O)CS[C@H]12)c1csc(N)n1 [CEFOTAXIME]	–	–	–	–	Activity [6]: <50%
C[C@H](CCC(=O)NCCN(CCNC(=O)CC[C@@H](C)[C@H]1CC[C@H]2[C@@H]3[C@H](O)C[C@@H]4C[C@H](O)CC[C@]4(C)[C@H]3C[C@H](O)[C@]12C)CCNC(=O)CC[C@@H](C)[C@H]1CC[C@H]2[C@@H]3[C@H](O)C[C@@H]4C[C@H](O)CC[C@]4(C)[C@H]3C[C@H](O)[C@]12C)[C@H]1CC[C@H]2[C@@H]3[C@H](O)C[C@@H]4C[C@H](O)CC[C@]4(C)[C@H]3C[C@H](O)[C@]12C	inactive	inactive	inactive	Non-Toxic	–
O=C(O)c1cn(C2CC2)c2cc(N3CCNCC3)c(F)cc2c1=O [CIPROFLOXACIN]	–	–	–	–	Activity [6]: <50%
CCCCCCCCCCCCCCCC(=O)NCCN(CCNC(=O)OC(C)(C)C)C(=O)OC(C)(C)C	inactive	inactive	–	–	–
C[C@H](CCC(=O)NCCCNC(=O)CC[C@@H](C)[C@H]1CC[C@H]2[C@@H]3CC[C@@H]4C[C@H](O)CC[C@]4(C)[C@H]3C[C@H](O)[C@]12C)[C@H]1CC[C@H]2[C@@H]3CC[C@@H]4C[C@H](O)CC[C@]4(C)[C@H]3C[C@H](O)[C@]12C	inactive	inactive	–	Non-Toxic	Activity [5]: inactive
C[C@H](CCC(=O)NCCN(CCNC(=O)CC[C@@H](C)[C@H]1CC[C@H]2[C@@H]3CC[C@@H]4C[C@H](O)CC[C@]4(C)[C@H]3C[C@H](O)[C@]12C)CCNC(=O)CC[C@@H](C)[C@H]1CC[C@H]2[C@@H]3CC[C@@H]4C[C@H](O)CC[C@]4(C)[C@H]3C[C@H](O)[C@]12C)[C@H]1CC[C@H]2[C@@H]3CC[C@@H]4C[C@H](O)CC[C@]4(C)[C@H]3C[C@H](O)[C@]12C	inactive	inactive	inactive	Non-Toxic	–
CCCCCCCCCCCCCCCC(=O)NCCNCCNC(=O)CC[C@@H](C)[C@H]1CC[C@H]2[C@@H]3[C@H](O)C[C@@H]4C[C@H](O)CC[C@]4(C)[C@H]3C[C@H](O)[C@]12C	inactive	inactive	inactive	–	–
C[C@H](CCC(=O)NCCNCCNCCNC(=O)CC[C@@H](C)[C@H]1CC[C@H]2[C@@H]3[C@H](O)C[C@@H]4C[C@H](O)CC[C@]4(C)[C@H]3C[C@H](O)[C@]12C)[C@H]1CC[C@H]2[C@@H]3[C@H](O)C[C@@H]4C[C@H](O)CC[C@]4(C)[C@H]3C[C@H](O)[C@]12C	inactive	inactive	–	–	IC50 [7]: 12.1 µg/mL (≈ 13 µM); MIC [7]: 16 µg/mL (≈ 17.3 µM); zone of inhibition at 30 µg/disc ([5]; ATCC 29213, 18 h, read-out: DIZ): 11 mm

— ChEMBL document CHEMBL4152391, “Bile Acid Oligomers and Their Combination with Antibiotics To Combat Bacterial Infections” (J Med Chem, 2018)
